Assay results taken from ChEMBL document CHEMBL4261600 (Eur J Med Chem, 2018).
The source made the active and inactive calls. The calls are words filed in the database; no cut-off is given here.

Assays:
SKM-1 = assay: Antiproliferative activity against human SKM1 cells after 72 hrs by Celltiter-Glo assay; type: functional; details: SKM-1, 72 h
Method in brief: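 Cells seeded at 3000/well in 96-well plates, exposed to serially diluted compound for 72 h at 37 °C, 5% CO2. Viability read by CellTiter-Glo luminescence and normalized to DMSO control. GI50 derived from curve fit, mean of three independent measurements. Culture media: DMEM/10% FBS for adherent lines; IMDM for MV4-11 and MEC-1/2; RPMI 1640 for suspension lines and CHL.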

[1] = biological target: MAP/microtubule affinity-regulating kinase 4 (Homo sapiens) (UniProt Q96L34); assay: Binding affinity to wild-type human partial length MARK4 (K29 to G340 residues) expressed in bacterial expression system assessed as remaining unbound target protein level at 1000 nM by Kinomescan method relative to control
MV4-11 [2] = assay: Induction of apoptosis in human MV4-11 cells assessed as decrease in XIAP level up to 3 uM after 2 hrs by immunoblotting analysis; type: functional, cell-based
[3] = biological target: Mast/stem cell growth factor receptor Kit (Homo sapiens) (UniProt P10721); assay: Binding affinity to wild-type human partial length autoinhibited KIT (Y545 to D952 residues) expressed in mammalian expression system assessed as remaining unbound target protein level at 1000 nM by Kinomescan method relative to control
[4] = biological target: Serine/threonine-protein kinase MRCK gamma (Homo sapiens) (UniProt Q6DT37); assay: Binding affinity to wild-type human partial length DMPK2 (S46 to S408 residues) expressed in bacterial expression system assessed as remaining unbound target protein level at 1000 nM by Kinomescan method relative to control
[5] = biological target: Ephrin type-B receptor 4 (Homo sapiens) (UniProt P54760); assay: Binding affinity to wild-type human partial length EPHB4 (H585 to G892 residues) expressed in bacterial expression system assessed as remaining unbound target protein level at 1000 nM by Kinomescan method relative to control
Method in brief: (§1)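 KINOMEscan binding panel of 468 kinases/mutants. Inhibitor was tested at a single concentration of 1 μM. Binding is reported as percent of control, defined relative to a DMSO control.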

[6] = biological target: Membrane-associated tyrosine- and threonine-specific cdc2-inhibitory kinase (Homo sapiens) (UniProt Q99640); assay: Binding affinity to wild-type human partial length PKMYT1 (A88 to G366 residues) expressed in bacterial expression system assessed as remaining unbound target protein level at 1000 nM by Kinomescan method relative to control
[7] = system: Phosphatidylinositol 4,5-bisphosphate 3-kinase catalytic subunit alpha isoform (Homo sapiens), P42336 [H1047L]; assay: Binding affinity to human partial length PIK3CA H1047L mutant (R108 to N1068 residues) expressed in mammalian expression system assessed as remaining unbound target protein level at 1000 nM by Kinomescan method relative to control
Method in brief: (§2)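 KINOMEscan competition-binding profiling across the panel of 468 kinases and mutants, with inhibitor tested at 1 μM. Binding is expressed as percent of control, with DMSO as the reference control.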

[8] = biological target: Tyrosine-protein kinase JAK1 (Homo sapiens) (UniProt P23458); assay: Binding affinity to wild-type human partial length JAK1 JH1 catalytic domain (V856 to K1154 residues) expressed in bacterial expression system assessed as remaining unbound target protein level at 1000 nM by Kinomescan method relative to control; method in brief: as §1
[9] = biological target: Serine/threonine-protein kinase TNNI3K (Homo sapiens) (UniProt Q59H18); assay: Binding affinity to wild-type human full length TNNI3K (M1 to S835 residues) expressed in bacterial expression system assessed as remaining unbound target protein level at 1000 nM by Kinomescan method relative to control
Method in brief: (§3)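 KINOMEscan competition binding profile across a panel of 468 kinases and mutants, with the inhibitor tested at a single concentration of 1 μM. Binding is reported as percent of control, meaning signal relative to a DMSO control.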

[10] = biological target: Tyrosine-protein kinase TXK (Homo sapiens) (UniProt P42681); assay: Binding affinity to wild-type human partial length TXK (L238 to W527 residues) expressed in bacterial expression system assessed as remaining unbound target protein level at 1000 nM by Kinomescan method relative to control
[11] = biological target: Phosphorylase b kinase gamma catalytic chain, skeletal muscle/heart isoform (Homo sapiens) (UniProt Q16816); assay: Binding affinity to wild-type human full length PHKG1 (M1 to Y387 residues) expressed in bacterial expression system assessed as remaining unbound target protein level at 1000 nM by Kinomescan method relative to control; method in brief: as §3
[12] = AUC (0 to t) in beagle dog at 2 mg/kg, iv by LC-MS/MS analysis; type: ADME, organism-based, Canis lupus familiaris; details: in vivo
Method in brief: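 Non-compartmental PK. Male SD rats 190-210 g, mice and beagle dogs acclimatized one week, fasted 12 h with water, split into iv and po groups (mice 48, rats 6, dogs 6). iv 3/3/2 mg/kg (mice/rats/dogs); po 10/20/10 mg/kg; vehicle DMSO in 5% glucose water. Blood at 2 or 5 to 720 min; plasma protein-precipitated with methanol, caffeine internal standard, LC-MS/MS.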

MV4-11 [13] = assay: Cell cycle arrest in human MV4-11 cells increase in accumulation at G0/G1 phase at 0.01 to 0.03 uM after 24 hrs by propidium iodide/RNase staining based flow cytometric analysis
[14] = biological target: MAP kinase-interacting serine/threonine-protein kinase 1 (Homo sapiens) (UniProt Q9BUB5); assay: Binding affinity to wild-type human full length MKNK1 (M1 to L424 residues) expressed in mammalian expression system assessed as remaining unbound target protein level at 1000 nM by Kinomescan method relative to control
Method in brief: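 Single-point competition binding screen across a panel of 468 kinases and mutants, with the inhibitor at 1 μM. Binding is read out as percent of a DMSO control, and targets below 1 percent control were classed as strong binders.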

[15] = system: Tyrosine-protein kinase ABL1 (Homo sapiens), P00519 [Q252H]; assay: Binding affinity to human non-phosphorylated ABL1 Q252H mutant (S229 to K512 residues) expressed in mammalian expression system assessed as remaining unbound target protein level at 1000 nM by Kinomescan method relative to control; method in brief: as §2
[16] = Tmax in Sprague-Dawley rat at 3 mg/kg, iv by LC-MS/MS analysis; type: ADME, organism-based; details: in vivo
[17] = biological target: Uncharacterized serine/threonine-protein kinase SBK3 (Homo sapiens) (UniProt P0C264); assay: Binding affinity to wild-type human partial length SgK110 (L22 to R329 residues) expressed in bacterial expression system assessed as remaining unbound target protein level at 1000 nM by Kinomescan method relative to control
[18] = Tmax in mouse at 10 mg/kg, po by LC-MS/MS analysis; type: ADME, organism-based; details: in vivo
[19] = biological target: Receptor-type tyrosine-protein kinase FLT3 (Homo sapiens) (UniProt P36888); assay: Binding affinity to wild-type human partial length autoinhibited FLT3 (H564 to Y969 residues) expressed in mammalian expression system assessed as remaining unbound target protein level at 1000 nM by Kinomescan method relative to control

Chain of Serine/threonine-protein kinase MRCK gamma (Homo sapiens) (Q6DT37 whole entry, the tested form may be a part): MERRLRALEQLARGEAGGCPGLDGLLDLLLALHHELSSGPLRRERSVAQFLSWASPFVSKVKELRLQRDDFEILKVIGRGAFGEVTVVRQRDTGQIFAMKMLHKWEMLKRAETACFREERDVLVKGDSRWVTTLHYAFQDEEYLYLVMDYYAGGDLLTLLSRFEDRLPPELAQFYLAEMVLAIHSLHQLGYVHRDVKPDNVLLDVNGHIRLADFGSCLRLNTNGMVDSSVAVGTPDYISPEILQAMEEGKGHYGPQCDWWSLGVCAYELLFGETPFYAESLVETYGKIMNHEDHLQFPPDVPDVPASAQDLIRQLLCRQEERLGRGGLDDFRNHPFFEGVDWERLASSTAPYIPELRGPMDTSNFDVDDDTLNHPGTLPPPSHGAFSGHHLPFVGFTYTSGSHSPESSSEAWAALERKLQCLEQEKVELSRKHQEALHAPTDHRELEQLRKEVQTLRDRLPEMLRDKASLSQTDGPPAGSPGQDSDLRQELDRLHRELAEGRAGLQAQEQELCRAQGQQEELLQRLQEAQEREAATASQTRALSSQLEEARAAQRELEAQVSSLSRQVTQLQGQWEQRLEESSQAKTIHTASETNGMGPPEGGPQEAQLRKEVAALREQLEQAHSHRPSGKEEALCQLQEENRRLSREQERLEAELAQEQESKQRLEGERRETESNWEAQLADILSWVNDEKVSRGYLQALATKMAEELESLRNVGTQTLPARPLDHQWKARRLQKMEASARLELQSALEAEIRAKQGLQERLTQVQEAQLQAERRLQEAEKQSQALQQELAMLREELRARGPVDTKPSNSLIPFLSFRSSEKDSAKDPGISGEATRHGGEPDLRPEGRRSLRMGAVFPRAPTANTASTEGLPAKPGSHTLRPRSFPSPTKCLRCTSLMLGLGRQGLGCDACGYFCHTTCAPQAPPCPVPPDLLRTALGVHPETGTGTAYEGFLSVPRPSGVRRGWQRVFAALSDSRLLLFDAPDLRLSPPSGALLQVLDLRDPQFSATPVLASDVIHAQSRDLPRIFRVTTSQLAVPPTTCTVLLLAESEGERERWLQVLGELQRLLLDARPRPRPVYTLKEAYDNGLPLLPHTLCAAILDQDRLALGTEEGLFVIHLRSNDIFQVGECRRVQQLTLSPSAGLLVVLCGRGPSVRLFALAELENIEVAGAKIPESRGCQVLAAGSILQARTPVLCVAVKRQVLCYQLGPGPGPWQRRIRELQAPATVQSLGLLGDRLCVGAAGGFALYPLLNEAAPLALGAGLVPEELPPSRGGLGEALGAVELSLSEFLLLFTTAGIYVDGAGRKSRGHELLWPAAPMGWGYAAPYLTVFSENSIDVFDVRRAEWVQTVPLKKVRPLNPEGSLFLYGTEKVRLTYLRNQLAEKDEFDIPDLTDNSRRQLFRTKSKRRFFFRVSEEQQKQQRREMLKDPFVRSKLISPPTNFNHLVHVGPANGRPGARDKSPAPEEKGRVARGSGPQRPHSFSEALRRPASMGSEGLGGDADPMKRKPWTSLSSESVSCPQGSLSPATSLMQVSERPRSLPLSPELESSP
Chain of Ephrin type-B receptor 4 (Homo sapiens) (P54760 whole entry, the tested form may be a part): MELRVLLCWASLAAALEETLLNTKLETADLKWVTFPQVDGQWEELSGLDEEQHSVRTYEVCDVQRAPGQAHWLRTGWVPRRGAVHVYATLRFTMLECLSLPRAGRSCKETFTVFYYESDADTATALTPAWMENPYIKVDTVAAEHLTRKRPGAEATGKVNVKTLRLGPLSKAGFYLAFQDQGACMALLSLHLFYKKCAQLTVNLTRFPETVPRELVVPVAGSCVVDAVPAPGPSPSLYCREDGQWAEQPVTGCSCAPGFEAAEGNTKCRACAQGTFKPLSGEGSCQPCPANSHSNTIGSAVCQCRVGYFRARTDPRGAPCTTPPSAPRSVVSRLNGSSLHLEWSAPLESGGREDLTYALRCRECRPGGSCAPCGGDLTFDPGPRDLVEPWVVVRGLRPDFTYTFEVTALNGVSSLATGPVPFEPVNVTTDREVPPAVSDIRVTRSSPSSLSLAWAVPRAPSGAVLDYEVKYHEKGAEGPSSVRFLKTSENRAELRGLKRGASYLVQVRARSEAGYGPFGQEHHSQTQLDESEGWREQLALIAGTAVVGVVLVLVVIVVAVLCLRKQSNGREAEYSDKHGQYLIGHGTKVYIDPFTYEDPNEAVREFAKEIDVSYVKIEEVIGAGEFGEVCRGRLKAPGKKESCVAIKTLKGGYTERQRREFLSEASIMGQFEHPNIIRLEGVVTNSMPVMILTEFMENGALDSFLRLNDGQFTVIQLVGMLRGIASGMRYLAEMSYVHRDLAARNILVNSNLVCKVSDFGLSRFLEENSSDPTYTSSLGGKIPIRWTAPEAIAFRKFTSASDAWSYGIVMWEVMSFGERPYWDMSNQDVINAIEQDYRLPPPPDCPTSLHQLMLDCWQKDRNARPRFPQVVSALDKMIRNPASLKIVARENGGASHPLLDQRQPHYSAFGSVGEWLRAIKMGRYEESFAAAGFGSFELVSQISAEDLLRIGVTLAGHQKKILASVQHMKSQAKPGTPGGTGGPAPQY
Chain of Tyrosine-protein kinase JAK1 (Homo sapiens) (P23458 whole entry, the tested form may be a part): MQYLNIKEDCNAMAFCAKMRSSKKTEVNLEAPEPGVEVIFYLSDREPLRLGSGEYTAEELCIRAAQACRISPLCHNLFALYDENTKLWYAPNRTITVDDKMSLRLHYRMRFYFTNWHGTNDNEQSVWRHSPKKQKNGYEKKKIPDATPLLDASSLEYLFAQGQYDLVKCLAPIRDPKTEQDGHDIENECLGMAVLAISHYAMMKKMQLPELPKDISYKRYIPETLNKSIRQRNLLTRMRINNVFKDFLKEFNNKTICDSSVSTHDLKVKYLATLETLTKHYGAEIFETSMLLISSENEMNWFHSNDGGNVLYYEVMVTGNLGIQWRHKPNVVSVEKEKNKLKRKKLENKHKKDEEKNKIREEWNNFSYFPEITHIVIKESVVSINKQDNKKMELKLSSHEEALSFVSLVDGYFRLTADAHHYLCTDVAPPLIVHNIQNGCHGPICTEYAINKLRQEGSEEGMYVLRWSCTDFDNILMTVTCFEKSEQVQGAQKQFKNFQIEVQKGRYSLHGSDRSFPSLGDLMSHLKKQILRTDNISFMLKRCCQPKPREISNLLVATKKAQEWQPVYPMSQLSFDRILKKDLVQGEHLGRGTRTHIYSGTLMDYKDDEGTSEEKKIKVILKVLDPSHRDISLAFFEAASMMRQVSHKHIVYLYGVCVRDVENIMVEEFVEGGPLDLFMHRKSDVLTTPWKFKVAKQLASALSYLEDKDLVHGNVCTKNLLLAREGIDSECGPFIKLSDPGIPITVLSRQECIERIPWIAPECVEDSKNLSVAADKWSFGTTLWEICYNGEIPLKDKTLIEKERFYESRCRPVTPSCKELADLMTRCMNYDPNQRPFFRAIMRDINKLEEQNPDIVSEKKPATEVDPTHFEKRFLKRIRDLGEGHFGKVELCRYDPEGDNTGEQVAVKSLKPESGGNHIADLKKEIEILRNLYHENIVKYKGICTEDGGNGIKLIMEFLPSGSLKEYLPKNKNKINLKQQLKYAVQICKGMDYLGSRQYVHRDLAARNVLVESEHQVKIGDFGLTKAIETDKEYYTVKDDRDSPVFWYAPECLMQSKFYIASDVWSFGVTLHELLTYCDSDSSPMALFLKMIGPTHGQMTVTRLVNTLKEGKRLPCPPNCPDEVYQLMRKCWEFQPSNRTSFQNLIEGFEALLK
Chain of Membrane-associated tyrosine- and threonine-specific cdc2-inhibitory kinase (Homo sapiens) (Q99640 whole entry, the tested form may be a part, canonical isoform): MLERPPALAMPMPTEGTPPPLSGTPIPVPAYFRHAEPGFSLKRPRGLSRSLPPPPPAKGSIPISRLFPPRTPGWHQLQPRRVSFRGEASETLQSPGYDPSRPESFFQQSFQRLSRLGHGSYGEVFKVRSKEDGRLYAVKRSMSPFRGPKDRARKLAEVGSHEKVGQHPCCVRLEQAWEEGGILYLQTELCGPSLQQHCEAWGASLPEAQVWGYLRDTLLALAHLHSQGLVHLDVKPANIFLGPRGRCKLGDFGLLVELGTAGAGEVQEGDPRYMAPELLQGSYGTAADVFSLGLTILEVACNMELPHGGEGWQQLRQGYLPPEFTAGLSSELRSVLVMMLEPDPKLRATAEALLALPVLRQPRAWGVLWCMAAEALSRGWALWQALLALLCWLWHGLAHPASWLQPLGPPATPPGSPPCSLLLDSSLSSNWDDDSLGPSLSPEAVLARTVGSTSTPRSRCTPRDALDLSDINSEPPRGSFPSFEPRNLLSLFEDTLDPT
Chain of MAP/microtubule affinity-regulating kinase 4 (Homo sapiens) (Q96L34 whole entry, the tested form may be a part): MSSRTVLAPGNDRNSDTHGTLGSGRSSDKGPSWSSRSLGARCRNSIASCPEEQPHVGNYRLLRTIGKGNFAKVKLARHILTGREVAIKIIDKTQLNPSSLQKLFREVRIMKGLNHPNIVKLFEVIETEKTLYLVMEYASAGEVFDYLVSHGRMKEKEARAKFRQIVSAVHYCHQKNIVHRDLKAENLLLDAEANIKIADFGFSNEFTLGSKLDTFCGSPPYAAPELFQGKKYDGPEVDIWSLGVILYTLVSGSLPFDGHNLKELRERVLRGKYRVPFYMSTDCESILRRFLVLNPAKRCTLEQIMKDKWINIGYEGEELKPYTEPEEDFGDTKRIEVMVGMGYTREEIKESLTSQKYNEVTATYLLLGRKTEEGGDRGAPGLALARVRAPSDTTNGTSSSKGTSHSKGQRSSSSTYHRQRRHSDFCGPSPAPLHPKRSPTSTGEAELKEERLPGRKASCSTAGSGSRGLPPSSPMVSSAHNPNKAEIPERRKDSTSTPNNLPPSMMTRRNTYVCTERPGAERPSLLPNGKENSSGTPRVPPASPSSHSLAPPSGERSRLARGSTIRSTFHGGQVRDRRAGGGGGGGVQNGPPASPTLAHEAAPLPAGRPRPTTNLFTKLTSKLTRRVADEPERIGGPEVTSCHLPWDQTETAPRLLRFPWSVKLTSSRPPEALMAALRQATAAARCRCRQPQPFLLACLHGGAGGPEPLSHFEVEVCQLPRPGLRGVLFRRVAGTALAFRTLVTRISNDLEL

COCCN[C@H]1CC[C@H](Nc2cc(-c3csc(NCC4(C#N)CCOCC4)n3)c(Cl)cn2)CC1
GI50 (SKM-1): 12 nM | Activity [1]: 87% | Activity (MV4-11 [2]): inactive | Activity [3]: 94% | Activity [4]: 92% | Activity [5]: 86% | Activity [6]: 100% | Activity [7]: 100% | Activity [8]: 99% | Activity [9]: 95% | Activity [10]: 90% | Activity [11]: 69% | AUC(0-t) [12]: 2010 ng·h/mL | Activity (MV4-11 [13]): Active | Activity [14]: 100% | Activity [15]: 97% | Tmax [16]: 1.2 min | Activity [17]: 89% | Tmax [18]: 2 h | Activity [19]: 100%
